Data reported in ChEMBL document CHEMBL4373742, “Novel thiazolidinedione-hydroxamates as inhibitors of Mycobacterium tuberculosis virulence factor Zmp1” (Eur J Med Chem, 2020).
pIC50: −log10 of the molar value. The source made the active and inactive calls. The rule behind the calls is not given here.

How the values were obtained:
[1] = Cytotoxicity against mouse RAW264.7 cells assessed as reduction in cell viability after 24 hrs by neutral red dye based assay
Outline: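 Neutral red uptake assay on RAW264.7 murine macrophages in DMEM + 10% heat-inactivated FCS, 40.000 cells/well, seeded the day before. Two-fold serial dilutions from 128 µM final. Exposure 24 h at 37 °C, 5% CO2; then neutral red for 3 h, extraction with 1:1 ethanol/acetic acid. OD read at 530 nm (reference 620 nm).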

[2] = tested on: Mycobacterium tuberculosis; assay: Inhibition of Mycobacterium tuberculosis Zinc metalloprotease-1 at 40 uM using angiotensin 2 as substrate preincubated for 3 mins and measured after 20 mins by MALDI-TOF MS analysis relative to control
Outline: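 Human angiotensin II substrate in NH4HCO3 was preincubated 3 min at 37 °C with inhibitor in acetone (acetone alone for control). Recombinant Mtb Zmp1 was added and the reaction ran 20 min at 37 °C. Cleavage was followed by MALDI-TOF MS (reflectron positive mode). Inhibition rate at 40 µM was taken as the inverted ratio of time-course slopes, inhibited versus control. Phosphoramidon reference at 40 µM final.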

[3] = Inhibition of Mycobacterium tuberculosis Zinc metalloprotease-1 using angiotensin 2 as substrate preincubated for 3 mins and measured after 20 mins by MALDI-TOF MS analysis
Outline: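 Zmp1 digestion of human angiotensin II in NH4HCO3 at 37 °C: 3 min preincubation with inhibitor, then 20 min reaction with recombinant Mtb Zmp1, monitored by MALDI-TOF MS. IC50 derived from slope ratios, inhibited versus control, at three inhibitor concentrations within 20–80 µM.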

[4] = tested on: Mycobacterium tuberculosis; assay: Antimycobacterial activity against Mycobacterium tuberculosis H37Ra infected in mouse RAW264.7 cells assessed as inhibition of intracellular bacterial growth at 10 uM after 24 hrs by luciferase reporter gene based assay relative to control; format: functional; settings: RAW264.7, 24 h, read-out: INH
Outline: (§1)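 Murine RAW264.7 macrophages (DMEM + 10% heat-inactivated FCS, 37 °C, 5% CO2; 40.000 cells/well) infected 2 h at 37 °C with luciferase-reporter Mtb H37Ra (pSMT1) at MOI 10. Extracellular bacteria were killed with 100 µg/ml gentamicin for 1 h. Compounds were given at 10 and 100 µM final; isoniazid reference 0.1 µM. After 24 h, cells were lysed in 1% Triton X-100 and read by luminescence after n-decanal addition. Inhibition % was calculated versus untreated control; mean of triplicates.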

[5] = tested on: Mycobacterium tuberculosis; assay: Antimycobacterial activity against Mycobacterium tuberculosis H37Ra infected in mouse RAW264.7 cells assessed as inhibition of intracellular bacterial growth at 10 uM after 24 hrs by luciferase reporter gene based assay; format: functional, organism-based; outline: as §1
[6] = Selectivity index, ratio of CC50 for mouse RAW264.7 cells to MIC90 for antimycobacterial activity against Mycobacterium tuberculosis H37Rv; format: toxicity; settings: read-out: Selectivity Index
[7] = tested on: Mycobacterium tuberculosis; assay: Antimycobacterial activity against Mycobacterium tuberculosis H37Ra infected in mouse RAW264.7 cells assessed as inhibition of intracellular bacterial growth at 100 uM after 24 hrs by luciferase reporter gene based assay relative to control; format: functional; settings: RAW264.7, 24 h; outline: as §1
[8] = tested on: Mycobacterium tuberculosis; assay: Antimycobacterial activity against Mycobacterium tuberculosis H37Ra infected in mouse RAW264.7 cells assessed as inhibition of intracellular bacterial growth at 100 uM after 24 hrs by luciferase reporter gene based assay; format: functional, organism-based; outline: as §1

SMILES	CC50 at 24 h [1] [µM]	inhibition [2] [%]	pIC50 [3]	percent inhibition of intracellular bacterial growth at 10 µM [4] [%]	inhibition [5]	selectivity ratio [6]	inhibition in vivo at 100 µM [7] [%]	inhibition [8]
C=CCONC(=O)C(C)N1C(=O)S/C(=C\CCCC)C1=O (centres undefined)	> 128	34.7	3.80 to 4.70					
CC/C(=C(\c1ccccc1)c1ccc(OCCN(C)C)cc1)c1ccccc1 [TAMOXIFEN]	11.1							
C=CCONC(=O)CN1C(=O)S/C(=C\c2ccc(F)cc2)C1=O	> 128	69.8	3.80 to 4.70					
CC(C(=O)NOCc1ccccc1)N1C(=O)S/C(=C\c2ccc(F)cc2)C1=O (centres undefined)	> 128	95.8	3.80 to 4.70	25.1				
CC(C(=O)NOCc1ccccc1)N1C(=O)S/C(=C\c2ccccc2)C1=O (centres undefined)	> 128	93.3	3.80 to 4.70	46.9				
CC(C)C[C@H](NP(=O)(O)O[C@@H]1O[C@@H](C)[C@H](O)[C@@H](O)[C@H]1O)C(=O)N[C@@H](Cc1c[nH]c2ccccc12)C(=O)O [PHOSPHORAMIDON]		78	3.80 to 4.70					
CCCC/C=C1\SC(=O)N(CC(=O)NOCc2ccccc2)C1=O	> 128	99.8	3.80 to 4.70		inactive			
O=C(CN1C(=O)S/C(=C\c2ccc(F)cc2)C1=O)NOCc1ccccc1	> 128	78.3	3.80 to 4.70	20.6				
CCCC/C=C1\SC(=O)N(C(C)C(=O)NOCc2ccccc2)C1=O (centres undefined)	43.9	37.1	3.80 to 4.70		inactive	> 0.7		
C=CCONC(=O)C(C)N1C(=O)S/C(=C\c2ccc(F)cc2)C1=O (centres undefined)	> 128	95.5	3.80 to 4.70					
C=CCONC(=O)CN1C(=O)S/C(=C\c2ccc(C(F)(F)F)cc2)C1=O	> 128	87.2	3.80 to 4.70		inactive			
CC(C(=O)NOCc1ccccc1)N1C(=O)CSC1=O (centres undefined)	> 128	78.1	3.80 to 4.70					
O=C(CN1C(=O)CSC1=O)NOCc1ccccc1	> 128	31.9	3.80 to 4.70					
O=C(CN1C(=O)S/C(=C\c2ccc(C(F)(F)F)cc2)C1=O)NOCc1ccccc1	> 128	64.9	4.42	48.8			70.4	
C=CCONC(=O)C(C)N1C(=O)S/C(=C\c2ccc(C(F)(F)F)cc2)C1=O (centres undefined)	> 128	44.5	3.80 to 4.70		inactive			
C=CCONC(=O)CN1C(=O)S/C(=C\CCCC)C1=O	> 128	89.9	4.74			> 2.1		Active
O=C(CN1C(=O)S/C(=C\c2ccccc2)C1=O)NOCc1ccccc1	> 128	59.5	3.80 to 4.70	38.3				
C=CCONC(=O)CN1C(=O)S/C(=C\c2ccccc2)C1=O	> 128	59	3.80 to 4.70					
C=CCONC(=O)C(C)N1C(=O)S/C(=C\c2ccccc2)C1=O (centres undefined)	> 128	13	3.80 to 4.70					
C=CCONC(=O)C(C)N1C(=O)CSC1=O (centres undefined)	> 128	57.9	3.80 to 4.70	21.6				
CC(C(=O)NOCc1ccccc1)N1C(=O)S/C(=C\c2ccc(C(F)(F)F)cc2)C1=O (centres undefined)	> 128	16.3	3.80 to 4.70	19.4				
C=CCONC(=O)CN1C(=O)CSC1=O	> 128	92.2	3.80 to 4.70	30.2				
